Data taken from ChEMBL document CHEMBL5705906 (Nat Commun, 2017).
Active and inactive are the calls of the source. No cut-off for these calls is given here.

Key:
BaF3 [1] = conditions: Mus musculus, dose 10-1000 nM
BaF3 [2] = experiment: Inhibition of EGFR-T790M/del19 mutant in mouse BaF3 cells assessed as inhibition of ERK phosphorylation at 10 to 1000 nM incubated for 6 hrs by Western blotting analysis; format: cell-based; conditions: dose 10-1000 nM
Summary of the method: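 Ba/F3 cells carrying the stated EGFR mutant were made IL-3-independent after 1 week of 7 µM blasticidin selection. They were grown in low-glucose DMEM with 10% FBS and exposed to inhibitor for 6 h. Cells were washed in cold PBS, lysed in SDS buffer (100 mM Tris, 1% SDS, 10% glycerol) and boiled 5 min. Protein was measured by BCA, run on SDS-PAGE, transferred to PVDF, blocked in 5% BSA or milk/TBS-T, and immunoblotted.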

PC-9 = experiment: Inhibition of EGFR T790M/del19 mutant in human PC-9 cells assessed as reduction in Akt phosphorylation at 10 to 1000 nM by Western blotting analysis; format: cell-based; conditions: dose 10-1000 nM
[3] = Toxicity against Balb-c nu/nu mouse xenografted with human PC-9 cells expressing EGFR-C797S/T790M/del19 mutant assessed as change in body weight at 75 mg/kg, po administered for 15 days and measured twice weekly; format: organism-based; conditions: in vivo, 360 h, time 15 day
Summary of the method: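 PC9 triple-mutant cells (6×10^6 in 100 µl 1:2 Matrigel) were implanted subcutaneously in Balb-c nu/nu mice. At a mean tumour volume of ~200 mm³, mice were randomized, excluding the top and bottom 5% by tumour size. […] Body weight was recorded twice weekly, n=6 per group, and tumours were resected on treatment day 15.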

## COc1cc(N2CCC(N3CCN(C)CC3)CC2)ccc1Nc1ncc(Cl)c(Nc2ccccc2P(C)(C)=O)n1 [BRIGATINIB]
BaF3 [1]
  inhibition: Dose-Dependent Effect
BaF3 [2]
  inhibition: Active
PC-9
  inhibition: Active
[3]
  Activity: Non-Toxic
